Activity calls are given as the source filed them. The rule behind the calls is not given here.
Legend:
[1] = tested on: Bel-7402; experiment: Cytotoxicity against human Bel7402 cells at 10 uM after 96 hrs by MTT assay; type: functional, cell-based
[2] = Toxicity in ip dosed mouse acetic acid wrtihe model; type: organism-based; conditions: in vivo
Procedure, shortened: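 Acute toxicity in mice dosed intraperitoneally, reported as LD50 in mg/kg.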

[3] = tested on: Mus musculus; experiment: Toxicity in mouse acetic acid writhe model assessed as mortality at 5 mg/kg, ip; type: organism-based; parameters: dose 5 mg/kg, route intraperitoneal; conditions: in vivo
Procedure, shortened: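 Mice given 5 mg/kg ip in the acetic acid-induced writhing test; deaths recorded, alongside percent reduction of writhes versus blank control.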

[4] = tested on: Liver microsomes; experiment: Antioxidant activity in rat liver microsome assessed as inhibition of FeSO4-induced lipid peroxidation at 10 uM incubated for 15 mins prior to FeSO4-challenge measured after 15 mins by modified thiobarbituric acid method; type: functional
[5] = tested on: HCT-8; experiment: Cytotoxicity against human HCT8 cells at 10 uM after 96 hrs by MTT assay; type: functional, cell-based
[6] = tested on: Mus musculus; experiment: Analgesic activity in mouse assessed as reduction in acetic acid-induced writhing at 0.5 mg/kg, ip relative to vehicle-treated control; type: functional; parameters: scale not given: the % may be the effect or the level left; conditions: route intraperitoneal
Procedure, shortened: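 Acetic acid-induced writhing test in mice. Compound given intraperitoneally at 0.5 mg/kg. Analgesia expressed as percent reduction in number of writhes versus blank control.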

[7] = tested on: WB-F344; experiment: Hepatoprotective activity against DL-galactosamine-induced cell death in rat WB-F344 cells at 10 uM incubated for 1 hr prior to DL-galactosamine-challenge measured after 24 hrs by MTT assay; type: functional, cell-based
[8] = tested on: MCF7; experiment: Cytotoxicity against human MCF7 cells at 10 uM after 96 hrs by MTT assay; type: functional, cell-based
[9] = tested on: KETR3; experiment: Cytotoxicity against human Ketr3 cells at 10 uM after 96 hrs by MTT assay; type: functional, cell-based
[10] = tested on: Peritoneal macrophage cell; experiment: Antiinflammatory activity in mouse peritoneal macrophages assessed as inhibition of nitric oxide production at 10 uM; type: functional, cell-based
[11] = tested on: BGC-823; experiment: Cytotoxicity against human BGC823 cells at 10 uM after 96 hrs by MTT assay; type: functional, cell-based
[12] = tested on: A549; experiment: Cytotoxicity against human A549 cells at 10 uM after 96 hrs by MTT assay; type: functional, cell-based

SMILES	Activity [1]	LD50 [2]	Activity [3]	inhibition [4]	Activity [5]	Activity [6]	Activity [7]	Activity [8]	Activity [9]	inhibition [10]	Activity [11]	Activity [12]
COC[C@@]12CC[C@H](OC)[C@]34C([C@H]([C@H](OC)[C@H]13)[C@]1(OC(C)=O)[C@H]3[C@@H](OC(=O)c5ccccc5)[C@](O)(C[C@H]34)[C@H](OC)[C@@H]1O)N(C)C2	inactive	4.37 mg/kg	Toxic	inactive	inactive	30%	inactive	inactive	inactive	inactive	inactive	inactive
COC[C@@]12CC[C@H](OC)[C@]34C(C([C@H](OC)[C@H]13)[C@]1(OC(C)=O)[C@H]3[C@@H](OC(=O)c5ccccc5)[C@](O)(C[C@H]34)[C@@H](OC)[C@@H]1O)N(C)C2 [HYPACONITINE]	inactive	2.65 mg/kg	Toxic	inactive	inactive	36%	inactive	inactive	inactive	inactive	inactive	inactive
